In PubChem BioAssay AID602134 (Broad Institute, 2011) one finds outcome data, which are given here for one compound.

The nature of the test: transferrin endocytosis inhibition in mSR-BI cells, dose response, selectivity assay for SR-BI HDL uptake inhibitor project, imaging, Alexa594-transferrin, dry powder (AID 602134). As to conditions: series mostly up to 35 µM. The procedure, abridged:
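Assay system: mSR-BI cells; buffer or medium: serum-free DMEM with 1% BSA after serum wash; reagent: Alexa-594 transferrin, 30 µg/mL; times: 30 min transferrin exposure, 37 °C; signal: fluorescence imaging, Alexa-594 and DAPI; evaluation: normalized percent of cells with above-threshold perinuclear transferrin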

Each structure is given as a SMILES string. Activity calls are given as the source filed them.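 Rule for the calls: active = falling transferrin uptake with a fitted half-maximal potency at or below twice the top valid tested dose; inconclusive = flat fit with a 30 to 70% drop, or poor fit; inactive = the rest.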

For `CC1CCC/C=C/C2CC(O)CC2C(O)/C=C\C(=O)O1` (stereo unspecified), the compound was called inactive.
